MrgX1 agonist: human MrgX1 receptor agonism, primary screen. MrgX1-HEK293 cells, Fluo-4 calcium fluorescence, agonist mode; active compounds read high. B-score at 10 µM. hit rate 0.44% among 310,000;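 active = calcium response B-score plate-corrected fluorescence ratio at least 3 library SD, with starting fluorescence B-score inside 5 SD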
Target sequence (Q96LB2 whole entry, looked up): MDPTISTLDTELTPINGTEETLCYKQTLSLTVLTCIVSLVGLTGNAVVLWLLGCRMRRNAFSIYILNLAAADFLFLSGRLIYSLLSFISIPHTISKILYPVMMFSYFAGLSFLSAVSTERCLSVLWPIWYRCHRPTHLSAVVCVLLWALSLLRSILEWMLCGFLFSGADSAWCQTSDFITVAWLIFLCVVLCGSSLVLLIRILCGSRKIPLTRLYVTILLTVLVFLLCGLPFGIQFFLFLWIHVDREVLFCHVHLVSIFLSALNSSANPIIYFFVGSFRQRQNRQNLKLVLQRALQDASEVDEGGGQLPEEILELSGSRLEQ
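Test system: HEK293 cells stably expressing human MrgX1 receptor; Input: fifteen thousand cells per well; Dosing: compound delivered in addition one of three; Schedule: overnight seeding, then 1 h dark dye loading; Technique: Fluo-4 NW calcium fluorescence; Measure: B-scored fluorescence response ratio; Controls: positive and negative controls per plate.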
MrgX1 allo act: allosterically activates human MrgX1 receptor signaling. Q96LB2. MrgX1-HEK293, Fluo-4 calcium flux, FDSS; active compounds read high. B-score at 10 µM. hit rate 0.63% among 310,000. AID 588675;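 active = plate-corrected calcium response at least 3 library SD above typical, normal starting fluorescence, not activating the receptor alone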;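 note: compound read alongside a low EC10 to EC30 dose of BAM8-22 agonist; peak minus trough fluorescence over baseline measured at the second addition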
RGS4 inh: human RGS4 inhibition; HEK293 M3R/RGS4 inducible, Fluo-4 calcium flux; active compounds read high; triggered by carbachol at its EC20; hit rate 0.45% among 310,000; B-score at 10 µM;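 active = B-score, a plate-corrected calcium signal, over three deviations above library mean, with baseline fluorescence within five deviations of library mean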;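 note: RGS4 expression induced by doxycycline in cells with stable M3 receptor; B-score is computed from the integrated fluorescence ratio over baseline after carbachol; higher B-score means a larger calcium signal and so more RGS4 inhibition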
Target sequence (P49798 whole entry, looked up): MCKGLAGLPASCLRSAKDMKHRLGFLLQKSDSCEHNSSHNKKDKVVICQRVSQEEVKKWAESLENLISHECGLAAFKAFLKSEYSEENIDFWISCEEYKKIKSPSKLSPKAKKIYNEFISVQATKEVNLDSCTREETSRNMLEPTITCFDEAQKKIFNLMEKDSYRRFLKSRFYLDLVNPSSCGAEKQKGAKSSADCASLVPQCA
MrgX1 antag: human MrgX1 receptor antagonism, primary screen; Q96LB2; MRGX1-HEK293 calcium flux, Fluo-4, BAM8-22 antagonism; active compounds read low; B-score at 10 µM; hit rate 1.3% among 310,000; AID 588676;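 active = calcium-response B-score plate-corrected more than 3 library SD below zero, starting fluorescence within 5 deviations, no agonist response on first addition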;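 note: peak minus trough fluorescence over baseline after final BAM8-22 challenge near maximal dose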
RGS4 pot: potentiators or activators of RGS4 | HEK293 M3R/inducible RGS4, carbachol calcium flux Fluo4; active compounds read low | AID 463111 | hit rate 0.92% among 310,000 | B-score at 10 µM;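 active = B-score of the integrated calcium signal more than 4 SD below the library mean, with starting fluorescence not abnormally high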;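 note: negative B-score means reduced calcium response which marks RGS4 activation or potentiation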
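Test system: HEK293 cells with stable M3R and inducible RGS4; also added: carbachol at ECmax as muscarinic agonist stimulus; schedule: dye loading 30 min 37 °C, buffer rest 30 min RT; technique: kinetic calcium fluorescence imaging with Fluo4-AM dye, 2 µM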
Starred values were filed as active, the others as inactive; i = inactive; nt = no result given; ! = not confirmed by another sample. Shown are actives, neighbours in structure and some others; about 3.5% of the full set was active somewhere.

SMILES | MrgX1 agonist | MrgX1 allo act | RGS4 inh | MrgX1 antag | RGS4 pot
Cc1ccc(C(=O)Nc2ccccc2C(=O)O)cc1NC(=O)COc1c(C)cccc1C | i | i | i | i | i
Cc1cc(/C=C2\C(=N)N3N=C(C(C)C)SC3=NC2=O)c(C)n1-c1ccccc1 | i | i | i | i | i
O=C(Nc1ccccc1)Nc1ccccc1NS(=O)(=O)c1cccs1 | i | i | i | i | i
CN(Cc1ccccc1)C(=O)c1cc2ccccc2o1 | i | i | i | i | i
CCOC(=O)c1cnn(-c2cccc(Cl)c2)c1N | i | i | i | i | i
CCC1=NN2C(=N)/C(=C/c3c(C)nn(-c4ccccc4)c3Cl)C(=O)N=C2S1 | 30* | i | i | i | i
CO/N=C(/C(=O)N[C@@H]1C(=O)N2C(C(=O)O)=CCS[C@H]12)c1cnc(N)s1 | i | i | i | i | i
CCN(CC)CCN1C(=O)/C(=C\c2ccc(Cl)c([N+](=O)[O-])c2)SC1=Nc1ccc(OC)cc1 | i | i | 27* | i | i
CN1CCC(OC(=O)COc2ccc(Br)cc2)CC1 | i | i | i | i | -7.5*
Cc1nn(-c2ccc([N+](=O)[O-])cc2)c2c1C(c1cccc(Br)c1)N1C(=N2)C(=O)Nc2ccccc21 (configuration not stated) | i | i | i | -5.8* | i
CCOCc1nnc(NC(=O)CCc2ccccc2)s1 | i | i | i | i | i
O=C1/C(=C\c2c(NCCOCCO)nc3ccccn3c2=O)SC(=S)N1Cc1ccco1 | i | i | i | -15* | i
Cc1ccccc1-c1oc(C)c(C)[n+]1[O-] | i | 7.8* | i | i | i
O=C(NNC(=S)NC(=O)c1ccccc1Cl)c1cccc([N+](=O)[O-])c1 | 103* | i | i | i | i
CCCn1c(C(C)Nc2nc(-c3ccc(C)cc3)cs2)nc2ccccc21 (configuration not stated) | i | i | i | i | i
CC(=O)NCCN=C(C)c1sc2ccccc2c1O | i | i | i | i | i
Cc1ccc(OC(=O)CCC(=O)Nc2ccc(C)c(C)c2)cc1 | i | i | i | i | i
Clc1ccc(SCc2cc(-c3ccc(Cl)cc3)on2)cc1 | i | i | i | i | -8*
CN(CC(=O)Nn1cnnc1)S(=O)(=O)c1ccccc1 | i | i | i | i | i
Cc1ccc(OCCCCN2CCC(C)CC2)cc1 | i | i | i | i | -7.2*
O=[N+]([O-])c1nn(-c2ccc3c(c2)OCCO3)n(O)c1=NC1CCN(Cc2ccccc2)CC1 | i | i | i | -5.1* | i
CCCN(Cc1ccc(N(CC)CC)cc1)CC1CC1 | i | i | i | i | -7.1*
CN1C2CC(OC(=O)C(CO)c3ccccc3)CC1C1OC12 (configuration not stated) | i | i | i | i | -7.9*!
Cc1ccccc1NC1=NCC(c2ccc([N+](=O)[O-])cc2)S1 (configuration not stated) | i | i | i | -5.7* | i
Cc1ccc(OCc2nc(-c3ccc(Cl)cc3)n[nH]2)cc1 | i | i | i | i | i
SMILES | MrgX1 agonist | MrgX1 allo act | RGS4 inh | MrgX1 antag | RGS4 pot
O=c1c2ccc(Cl)cc2nc(-c2ccc([N+](=O)[O-])cc2)n1O | 54* | i | i | i | i
c1ccc2oc(-c3ccc(Nc4nc(N5CCCC5)nc(N5CCOCC5)n4)cc3)nc2c1 | i | i | i | i | i
CN(CC(=O)Nc1ccccc1Br)C(=O)CCCSc1nc2ccccc2[nH]1 | i | i | i | i | i
Cc1nc(Nc2cccc(C(C)O)c2)c2nnn(Cc3ccc(F)cc3)c2n1 (configuration not stated) | i | i | i | i | i
CCOC(=O)C[N+]1(C)CCN(C(C)=O)CC1 | i | i | i | i | i
COc1cc2nc(N(CCN(C)C)C(=O)c3ccc4ccccc4c3)sc2cc1OC | i | i | i | i | i
c1ccc(-c2nc(-n3nc4ccccc4n3)nc3ccccc23)cc1 | i | i | i | i | -7.2*
CCCCCCn1nc(C(=O)OCC(=O)c2c(N)n(C)c(=O)n(C)c2=O)c2ccccc2c1=O | i | i | i | i | -8.7*
NNc1cc(C(=O)O)ccc1Cl | i | i | i | i | i
CCOc1ccc(C2C=C(c3ccc(F)cc3)Nc3ncnn32)cc1 (configuration not stated) | i | 8.4* | i | i | i
CC(C)NC(=O)COC(=O)CNC(=O)c1cc(Cl)cc([N+](=O)[O-])c1 | i | i | i | i | i
CC(C)NC(=S)NC(c1ccccc1)(c1ccccc1)c1ccccc1 | i | i | i | i | i
CC(=O)NC1=NC(=O)/C(=C/c2cc(C)n(-c3ccc(NC(C)=O)cc3)c2C)S1 | i | i | i | -4.5* | i
CCN1/C(=C/c2ccc3ccccc3[n+]2CCCS(=O)(=O)[O-])C=Cc2cc(C)ccc21 | i | i | i | i | i
CC(/C=C1\SC(=Nc2cccnc2)NC1=O)=C\c1ccccc1 | i | i | i | i | i
Cc1ccccc1NC(=O)Cc1nc(COC(=O)C(C)C)cs1 | i | i | i | i | i
CC(=O)Nc1ccc(S(=O)(=O)NCCC(=O)OCc2csc(CC(=O)Nc3ccccc3C)n2)cc1 | i | i | i | -4.5* | i
CC(C)COC(=O)N1CC(O)CC1C(=O)O (configuration not stated) | i | i | i | i | i
CCc1ccc(NSc2ccccc2[N+](=O)[O-])cc1 | i | 6.6* | i | i | -8.2*
O=C(c1cc(-c2cccs2)nn1-c1ccccc1)N1CCN(S(=O)(=O)c2ccccc2)CC1 | i | i | i | i | -7.2*
CC(C)C[C@H](NC(=O)C1CC(=O)N(c2ccc3c(c2)OCCO3)C1)C(=O)N1CCCCC1 (some centres not stated) | i | i | i | i | i
Cc1ccccc1CCN(C(=O)c1csnn1)C(C(=O)NC1CCCC1)c1ccco1 (configuration not stated) | i | i | i | i | i
COc1ccc(/C=C(/NC(=O)c2ccccc2)C(=O)NC2CCS(=O)(=O)C2)cc1 (configuration not stated) | i | i | i | i | i
CC(C)(C)c1ccc(C(=O)NNC(=S)NCc2ccco2)cc1 | i | i | i | i | i
CCCc1nn2c(N)c(/C=C3\C=Nc4ccccc43)c(=O)nc2s1 | i | 16*! | i | i | i

Screening results from PubChem.
